# According to ChEMBL document CHEMBL5346888, “Insight into non-nucleoside triazole-based systems as viral polymerases inhibitors” (Eur J Med Chem, 2023):
# Columns and labels:
# [1] = Selectivity index, ratio of CC50 for cytotoxicity against African green monkey Vero E6 cells assessed as reduction in cell viability to EC50 for antiviral activity against SARS-CoV-2 infected in African green monkey Vero E6 cells assessed as inhibition of virus growth; format: toxicity, cell-based, Vero C1008; conditions: read-out: Ratio CC50/EC50
# SARS-CoV-2 = assay: Antiviral activity against SARS-CoV-2 infected in African green monkey Vero E6 cells assessed as inhibition of virus growth; format: functional, organism-based; conditions: Severe acute respiratory syndrome coronavirus 2, Vero C1008
# [2] = molecular target: Hepatitis C virus NS5B RNA-dependent RNA polymerase (Hepatitis C virus, UniProt Q8JXU8); assay: Inhibition of Hepatitis C virus NS5B polymerase; set-up: species or system Hepacivirus hominis
# [3] = molecular target: Hepatitis C virus NS5B RNA-dependent RNA polymerase (Hepatitis C virus) (UniProt Q8JXU8); assay: Inhibition of Hepatitis C virus NS5B polymerase at 100 uM relative to control; conditions: Hepacivirus hominis
# [4] = Selectivity index, ratio of CC50 for cytotoxicty against human Huh-7 cells to EC50 for antiviral activity against HCV infected in human Huh-7 cells assessed as reduction in viral infection; format: toxicity, cell-based; conditions: read-out: Ratio CC50/EC50
# [5] = Selectivity index, ratio of CC50 for cytotoxicity against human MT4 cells assessed as reduction in cell viability to EC50 for antiviral activity against HIV-1 RES056 infected in human MT4 cells; format: toxicity, cell-based; conditions: read-out: Ratio CC50/EC50
# Outline: (§1)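 MT-4 cells infected with wild-type HIV-1 IIIB, or with RES056 (K103N + Y181C double RT mutant) for the SI ratio line. Antiviral activity and cytotoxicity were both read by the tetrazolium (MTT) colorimetric method. […] SI was calculated as CC50/EC50.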
# [6] = Selectivity index, ratio of CC50 for cytotoxicity against human MT4 cells assessed as reduction in cell viability to EC50 for antiviral activity against wild type HIV-1 IIIB infected in human MT4 cells; format: toxicity, cell-based; conditions: read-out: Ratio CC50/EC50; outline: as §1
# [7] = test system: Human immunodeficiency virus 1; assay: Antiviral activity against wild type HIV-1 IIIB infected in human MT4 cells assessed as reduction in virus-induced cytopathicity by MTT assay; format: functional, organism-based; conditions: Human immunodeficiency virus 1, IIIB; outline: as §1
# [8] = test system: Human immunodeficiency virus 1; assay: Antiviral activity against HIV-1 harboring reverse transcriptase K103N mutant infected in human MT4 cells assessed as reduction in virus-induced cytopathic effect; format: functional, organism-based; conditions: Human immunodeficiency virus 1, MT4
# [9] = test system: Human immunodeficiency virus 1; assay: Antiviral activity against HIV-1 harboring reverse transcriptase F227L/V106A double mutant infected in human MT4 cells assessed as reduction in virus-induced cytopathic effect; format: functional, organism-based; conditions: Human immunodeficiency virus 1, MT4
# [10] = test system: Human immunodeficiency virus 1; assay: Antiviral activity against HIV-1 harboring reverse transcriptase Y181C mutant infected in human MT4 cells assessed as reduction in virus-induced cytopathic effect; format: functional, organism-based; conditions: Human immunodeficiency virus 1, MT4
# [11] = test system: Human immunodeficiency virus 1; assay: Antiviral activity against HIV-1 harboring reverse transcriptase E138K mutant infected in human MT4 cells assessed as reduction in virus-induced cytopathic effect; format: functional, organism-based; conditions: Human immunodeficiency virus 1, MT4
# [12] = test system: Human immunodeficiency virus 1; assay: Antiviral activity against HIV-1 harboring reverse transcriptase Y188L mutant infected in human MT4 cells assessed as reduction in virus-induced cytopathic effect; format: functional, organism-based; conditions: Human immunodeficiency virus 1, MT4
# [13] = test system: Human immunodeficiency virus 1; assay: Antiviral activity against wild type HIV-1 infected in human HeLa cells assessed as reduction in viral growth incubated for 48 hrs by bright-glo luciferase assay; format: functional, organism-based; conditions: Human immunodeficiency virus 1, HeLa
# [14] = Cytotoxicity against human HeLa cells assessed as reduction in cell viability incubated for 48 hrs by cellTiter-glo assay; format: toxicity, cell-based
# [15] = test system: Human immunodeficiency virus 1; assay: Antiviral activity against HIV-1 harboring K103N/Y181C double mutant infected in human HeLa cells assessed as reduction in viral growth incubated for 48 hrs by bright-glo luciferase assay; format: functional, organism-based; conditions: Human immunodeficiency virus 1, HeLa
# CYP2D6 = CYP2D6 (Homo sapiens, UniProt P10635); assay: Inhibition of CYP2D6 (unknown origin); format: ADME
# [16] = Antiviral activity against RSV B infected in human HEp-2 cells assessed as inhibition of virus-induced cytopathogenic effect; format: functional, cell-based; conditions: human respiratory syncytial virus
# Human orthopneumovirus = assay: Antiviral activity against RSV A infected in human HEp-2 cells assessed as inhibition of virus-induced cytopathogenic effect; format: functional, organism-based; conditions: human respiratory syncytial virus
# [17] = test system: Human immunodeficiency virus 1; assay: Antiviral activity against HIV-1 harboring K103 N/Y181C double mutant infected in human HeLa cells assessed as reduction in viral growth; format: functional, organism-based; conditions: Human immunodeficiency virus 1, HeLa
# [18] = test system: Human immunodeficiency virus 1; assay: Antiviral activity against wild type HIV-1 infected in human HeLa cells assessed as reduction in viral growth; format: functional, organism-based; conditions: Human immunodeficiency virus 1, HeLa
# [19] = Cytotoxicity against human MT4 cells assessed as reduction in cell viability; format: toxicity, cell-based; outline: as §1
# Hepatitis C virus = assay: Antiviral activity against HCV assessed as reduction in viral growth; format: functional, organism-based, Hepacivirus hominis
# Influenza A virus [20] = assay: Antiviral activity against influenza A H1N1 infected in MDCK cells assessed as reduction in viral replication by plaque reduction assay; format: functional, organism-based
# [21] = Cytotoxicity against dog MDCK cells assessed as reduction in cell viability by MTT assay; format: toxicity, cell-based, Canis lupus familiaris
# [22] = Selectivity index, ratio of CC50 for cytotoxicity against dog MDCK cells assessed as reduction in cell viability by MTT assay to EC50 for antiviral activity against influenza A H1N1 infected in MDCK cells assessed as reduction in viral replication by plaque reduction assay; format: toxicity, cell-based; conditions: read-out: Ratio CC50/EC50
# Influenza A virus [23] = assay: Antiviral activity against Influenza A virus H9N2 infected in MDCK cells assessed as inhibition of viral replication; format: functional, organism-based
# [24] = Cytotoxicity against dog MDCK cells assessed as reduction in cell viability; format: toxicity, cell-based, Canis lupus familiaris
# Huh-7 = assay: Anticancer activity against human Huh-7 cells measured after 72 hrs; format: functional, cell-based; conditions: Huh-7, 72 h
# Hepatitis C virus NS5B RNA-dependent RNA polymerase, sequence (Q8JXU8 whole entry): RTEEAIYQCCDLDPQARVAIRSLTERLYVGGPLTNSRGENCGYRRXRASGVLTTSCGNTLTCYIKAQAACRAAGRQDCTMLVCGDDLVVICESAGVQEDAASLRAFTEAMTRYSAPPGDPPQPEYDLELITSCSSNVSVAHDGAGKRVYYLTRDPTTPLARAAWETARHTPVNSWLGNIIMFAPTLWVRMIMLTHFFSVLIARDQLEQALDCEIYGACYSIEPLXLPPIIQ
# Hepatitis C virus NS5B RNA-dependent RNA polymerase (Hepatitis C virus), sequence (Q8JXU8 as listed by the source): as the sequence (Q8JXU8 whole entry) above
# CYP2D6, sequence (P10635 whole entry): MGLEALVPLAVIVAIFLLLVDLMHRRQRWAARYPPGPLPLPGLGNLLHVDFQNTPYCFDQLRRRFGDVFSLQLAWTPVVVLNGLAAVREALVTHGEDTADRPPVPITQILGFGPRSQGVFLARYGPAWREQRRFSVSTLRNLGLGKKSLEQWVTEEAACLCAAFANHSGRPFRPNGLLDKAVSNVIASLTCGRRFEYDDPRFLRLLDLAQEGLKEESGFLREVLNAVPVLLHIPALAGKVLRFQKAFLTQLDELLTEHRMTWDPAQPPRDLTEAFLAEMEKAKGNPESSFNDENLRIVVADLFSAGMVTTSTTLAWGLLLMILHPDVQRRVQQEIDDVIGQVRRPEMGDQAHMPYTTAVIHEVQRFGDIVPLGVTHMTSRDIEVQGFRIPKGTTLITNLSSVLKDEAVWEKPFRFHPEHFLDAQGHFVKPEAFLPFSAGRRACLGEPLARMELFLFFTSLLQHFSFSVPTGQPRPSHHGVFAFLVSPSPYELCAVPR
compound,measurement,setting,value
O=C(OCc1cn(-c2ccc([N+](=O)[O-])cc2)nn1)c1cnccn1,selectivity ratio,[1],10.3
same,IC50,SARS-CoV-2,477 nM
CCc1cccc2c3c([nH]c12)C(CC)(Cc1n[nH]c(=S)n1CC)OCC3 (stereo unspecified),IC50,[2],21600 nM
same,inhibition,[3],74.6%
O=C(OCc1cn(-c2ccc(F)cc2)nn1)c1cnccn1,selectivity ratio,[1],0.3
same,IC50,SARS-CoV-2,12200 nM
CCc1cc(CC[C@@]2(C3CCCC3)CC(O)=C(Cc3nc4nc(C)cc(C)n4n3)C(=O)O2)cc(CC)n1,IC50,[2],12 nM
O=C(CC(=O)c1nnc[nH]1)c1ccc(OCc2ccc(F)cc2)cc1,selectivity ratio,[4],> 128
Cc1cc(C)c(Oc2cc(Nc3ccc(C#N)cc3)ncc2C(=O)NCc2cn(CCC#N)nn2)c(C)c1,selectivity ratio,[5],17
same,selectivity ratio,[6],2040
CC(C)Nc1cccnc1N1CCN(C(=O)c2cc3cc(NS(C)(=O)=O)ccc3[nH]2)CC1 [DELAVIRDINE],EC50,[7],38 nM
same,EC50,[8],3000 nM
same,EC50,[9],2270 nM
same,EC50,[10],2460 nM
same,EC50,[11],51 nM
same,selectivity ratio,[6],733
same,EC50,[12],840 nM
O=C(OCc1cn(-c2ccccc2Cl)nn1)c1cnccn1,selectivity ratio,[1],3.7
same,IC50,SARS-CoV-2,952 nM
CCc1cccc2c3c([nH]c12)C(CC)(Cc1n[nH]c(=S)n1C1CCCCC1)OCC3 (stereo unspecified),inhibition,[3],45.6%
NS(=O)(=O)c1ccc(NC(=O)CSc2nnc(Br)n2-c2ccc(C3CC3)c3ccccc23)c(Cl)c1,EC50,[13],0.14 nM
same,CC50 at 48 h,[14],≥ 3000 nM
same,EC50,[15],0.23 nM
CCCn1c(CC2(CC)OCCc3c2[nH]c2c(CC)cccc32)n[nH]c1=S (stereo unspecified),IC50,[2],26000 nM
same,inhibition,[3],69%
CCCCn1c(CC2(CC)OCCc3c2[nH]c2c(CC)cccc32)n[nH]c1=S (stereo unspecified),IC50,[2],25400 nM
same,inhibition,[3],72.3%
CCC(C#N)(CC)c1ccc(CCC2(C3CCCC3)CC(O)=C(Cc3nc4nc(C)cc(C)n4n3)C(=O)O2)cc1F (stereo unspecified),IC50,CYP2D6,> 6000 nM
same,IC50,[2],5 nM
C=CCn1c(CC2(CC)OCCc3c2[nH]c2c(CC)cccc32)n[nH]c1=S (stereo unspecified),IC50,[2],40300 nM
same,inhibition,[3],58.2%
COc1ccc(-n2cc(COC(=O)c3cnccn3)nn2)cc1,selectivity ratio,[1],3.2
same,IC50,SARS-CoV-2,120 nM
COc1cc(-c2noc(-c3nnn(-c4ccccc4Cl)c3C)n2)cc(OC)c1OC,EC50,[16],1000 nM
same,EC50,Human orthopneumovirus,1000 nM
Cc1ccc(NC(=O)CSc2nnc(C)n2-c2ccccc2)c(Br)c1,EC50,[17],1300 nM
same,EC50,[18],100 nM
NC(=O)c1nc(F)cnc1O,selectivity ratio,[1],3.8
same,IC50,SARS-CoV-2,1380 nM
Cc1ccnc2c1NC(=O)c1cccnc1N2C1CC1 [NEVIRAPINE],CC50,[19],> 15000 nM
Cc1cc(C)n2nc(CC3=C(O)CC(CCc4ccc(C(C)(C)C#N)c(F)c4)(C4CCCC4)OC3=O)nc2n1 (stereo unspecified),EC50,Hepatitis C virus,15 nM
same,IC50,[2],3 nM
CCc1cc(CC[C@]2(C3CCCC3)CC(O)=C(Cc3nc4nc(C)cc(C)n4n3)C(=O)O2)cc(CC)n1 [FILIBUVIR],IC50,[2],7 nM
Cc1cc(C)n2nc(CC3=C(O)CC(CCc4ccc(C(C)(C)O)c(F)c4)(C4CCCC4)OC3=O)nc2n1 (stereo unspecified),IC50,CYP2D6,> 6000 nM
same,IC50,[2],140 nM
COc1ccccc1-n1cc(COC(=O)c2cnccn2)nn1,selectivity ratio,[1],2.1
same,IC50,SARS-CoV-2,1080 nM
CCc1cccc2c3c([nH]c12)C(CC)(Cc1n[nH]c(=S)n1Cc1ccccc1)OCC3 (stereo unspecified),inhibition,[3],3.78%
Cc1cc(C)c(Oc2cc(Nc3ccc(C#N)cc3)ncc2C(=O)NCc2cn(CC(=O)N3CCOCC3)nn2)c(C)c1,EC50,[7],20 nM
same,selectivity ratio,[5],12
same,selectivity ratio,[6],9280
CCc1c(C)nc2nnc(-c3ccccc3Cl)n2c1O,EC50,Influenza A virus [20],550 nM
same,CC50,[21],125000 nM
same,selectivity ratio,[22],227
same,EC50,Influenza A virus [23],90 nM
COc1ccc(C(=O)Nc2nc3n(n2)C(c2ccccc2)C=C(C)N3)cc1 (stereo unspecified),CC50,[24],> 250000 nM
Cc1cc(C)c(Oc2cc(Nc3ccc(C#N)cc3)ncc2C(=O)NCc2cn(CC(=O)N3CCCC3)nn2)c(C)c1,EC50,[7],20 nM
same,selectivity ratio,[5],41
same,selectivity ratio,[6],2100
CCc1cccc2c3c([nH]c12)C(CC)(Cc1n[nH]c(=S)n1C)OCC3 (stereo unspecified),IC50,[2],14800 nM
same,inhibition,[3],78.9%
same,EC50,Huh-7,4290 nM
CCc1cccc2c3c([nH]c12)C(CC)(Cc1n[nH]c(=S)n1-c1ccccc1)OCC3 (stereo unspecified),inhibition,[3],49.5%
CCc1cc(CCC2(C3CCCC3)CC(O)=C(Cc3nc4nc(C)cc(C)n4n3)C(=O)O2)cc(CC)n1 (stereo unspecified),IC50,[2],16 nM
O=C(OCc1cn(-c2ccc(Cl)cc2)nn1)c1cnccn1,selectivity ratio,[1],1.7
same,IC50,SARS-CoV-2,1150 nM
